DTT redox prof: compounds producing H2O2 with reducing agent – biochemical, NIH compound library profiling, artefact control for MLSCN library redox annotation, primary screen; activation, % at 10 µM; AID 878; DTT-dependent redox cycling H2O2, phenol red/HRP absorbance; 100% = 100 µM peroxide control, 0% = buffer; 200,000 compounds, 0.03% hits;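 active = activation of at least 50% relative to the plate's high and low controls in the primary single-dose screen; inactive = activation below 50%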;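 note: compound incubated with DTT at 0.8 mM final as the reducing agent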
KLK5 inh: blocks human kallikrein 5 protease activity | inhibition, % at 5 µM | AID 873 | 210,000 compounds, 0.59% hits | recombinant hK5, fluorogenic AMC substrate cleavage;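 active = inhibition of 40% or more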;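 note: 0% = enzyme controls without compound and 100% = no-enzyme blanks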
Target sequence (Q9Y337 67-293 limits assumed): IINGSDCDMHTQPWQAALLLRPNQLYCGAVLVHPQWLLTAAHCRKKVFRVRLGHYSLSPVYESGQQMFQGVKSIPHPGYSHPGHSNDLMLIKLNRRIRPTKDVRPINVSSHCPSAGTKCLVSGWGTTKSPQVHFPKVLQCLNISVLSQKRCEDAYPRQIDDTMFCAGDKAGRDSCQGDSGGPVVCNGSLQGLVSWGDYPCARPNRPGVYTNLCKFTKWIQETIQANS
S1P3 antag: antagonists of human S1P3 receptor; AID 485; 170,000 compounds, 0.27% hits; inhibition, % at 4.98 µM; CHO S1P3 NFAT-BLA reporter, FRET fluorescence, antagonist mode; Q99500;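 active = inhibition above the plate cutoff, the mean inhibition of test wells on that plate plus 3 SD, cut at about 28% in these data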;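 note: cells challenged with S1P at its EC80 of 0.8 µM; blue over green emission ratio from cleaved BLA substrate after 4 h stimulation; 0% = S1P-stimulated wells and 100% = unstimulated DMSO-only wells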
Target sequence (Q99500 whole entry, looked up): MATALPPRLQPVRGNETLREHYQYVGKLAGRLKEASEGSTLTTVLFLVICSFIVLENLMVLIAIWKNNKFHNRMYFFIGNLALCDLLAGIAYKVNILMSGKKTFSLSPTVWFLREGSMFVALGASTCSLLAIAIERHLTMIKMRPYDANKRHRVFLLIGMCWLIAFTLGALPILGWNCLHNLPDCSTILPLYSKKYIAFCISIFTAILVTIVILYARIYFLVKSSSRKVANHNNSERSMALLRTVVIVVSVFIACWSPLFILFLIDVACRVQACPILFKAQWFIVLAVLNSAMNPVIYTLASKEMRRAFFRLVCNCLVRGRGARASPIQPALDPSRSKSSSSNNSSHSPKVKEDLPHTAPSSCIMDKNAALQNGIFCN
FXIa inh 1536: blocks human coagulation factor XIa protease activity | P03951 | purified FXIa, Boc-Glu-Ala-Arg-AMC fluorogenic substrate | inhibition, % at 5 µM | 220,000 compounds, 0.14% hits | AID 798;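 active = inhibition of at least 40%; inactive = inhibition below 40%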;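 note: fluorescence of freed AMC excited at 355 nm; 0% = enzyme without compound and 100% = no enzyme blank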
Thrombin inh: inhibitors of human thrombin. P00734. 220,000 compounds, 0.26% hits. inhibition, % at 5 µM. alpha-thrombin, Boc-VPR-AMC fluorogenic substrate cleavage;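 active = inhibition at or above 40%; inactive = inhibition below 40%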;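 note: 0% = enzyme with no compound and 100% = wells without enzyme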
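System – human alpha-thrombin protein · Reagent – Boc-VPR-AMC substrate, 15 µM final · Compound – 5 µM single dose in 0.2% DMSO · Schedule – reaction at room temperature · Technique – AMC fluorescence at 355 nm excitation and 460 nm emission · Read-out basis – % inhibition relative to enzyme controls and enzyme-free blanks · Control set – no-compound enzyme wells and no-enzyme blanks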
FXIIa inh 1536: factor XIIa (human) inhibition; purified FXIIa, Boc-QGR-AMC fluorogenic substrate, 2 h; inhibition, % at 5 µM; 220,000 compounds, 0.3% hits; in the data active = inhibition above about 40%;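 note: 0% = enzyme with no compound and 100% = blank without enzyme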
Starred values were filed as active, the others as inactive. Shown are actives, neighbours in structure and some others; about 1.2% of the full set was active somewhere.

How did O=C(COC(=O)CCC(=O)c1cccs1)Nc1ncc(Cl)cc1Cl do in these assays?
DTT redox prof: 0; KLK5 inh: 1; S1P3 antag: -3; FXIa inh 1536: 6; Thrombin inh: 24; FXIIa inh 1536: -1

Results for CN(C)/C=C1\N=C(c2ccccc2)OC1=O ?
DTT redox prof: -1; KLK5 inh: -7; S1P3 antag: 6; FXIa inh 1536: 23; Thrombin inh: 3; FXIIa inh 1536: 6

What do the screens show for `CCC1CCC2(CC1)SCC(=O)N2c1ccccc1` (stereo not drawn)?
KLK5 inh: 63*; S1P3 antag: -6; FXIa inh 1536: 59*; Thrombin inh: 13; FXIIa inh 1536: 30

Results for C/C(=N\NC(=O)c1cccc(N/N=C(\C)c2ccccc2)c1)c1ccccc1 ?
DTT redox prof: 0; KLK5 inh: 29; S1P3 antag: -5; FXIa inh 1536: 19; Thrombin inh: 27; FXIIa inh 1536: 63*

How did Cc1ccc(C)c(Cc2c(C)nc3c(C(=O)N4CCOCC4)cnn3c2C)c1 do in these assays?
DTT redox prof: 0; KLK5 inh: 19; S1P3 antag: 14; FXIa inh 1536: -11; Thrombin inh: -2; FXIIa inh 1536: -2

Results for Cn1cccc1C(=O)Nc1nc(-c2ccccn2)cs1 ?
DTT redox prof: 3; KLK5 inh: -6; S1P3 antag: 2; FXIa inh 1536: 47*; Thrombin inh: 10; FXIIa inh 1536: -9

Results for Clc1ccc(-c2ccccc2)nn1 ?
KLK5 inh: 45*; S1P3 antag: -10; FXIa inh 1536: -9; Thrombin inh: -6; FXIIa inh 1536: 5

What do the screens show for `O=C(COC(=O)c1c2ccccc2cc2ccccc12)Nc1ncc(C(F)(F)F)cc1Cl`?
DTT redox prof: 0; KLK5 inh: 59*; FXIa inh 1536: 15; Thrombin inh: 8; FXIIa inh 1536: 0

Results for O=C(COc1ccc(Cl)cc1Cl)Nc1nc2n(n1)C(c1ccccc1)CC(=O)N2 (stereo not drawn) ?
DTT redox prof: 1; KLK5 inh: 58*; S1P3 antag: 0; FXIa inh 1536: 2; Thrombin inh: 28; FXIIa inh 1536: 20

What do the screens show for `CC1=NNC(=O)/C1=C\c1cn(-c2ccccc2)nc1-c1ccccc1`?
DTT redox prof: -2; KLK5 inh: 3; S1P3 antag: -3; FXIa inh 1536: -1; Thrombin inh: -1; FXIIa inh 1536: 12

How did COc1ccc(OC)c2c1C(=O)c1ccccc1C2=O do in these assays?
DTT redox prof: -8; KLK5 inh: 2; FXIa inh 1536: 0; Thrombin inh: -2; FXIIa inh 1536: 1

What do the screens show for `CCCCNC(=O)CC(NS(=O)(=O)c1ccc(C)cc1)c1ccco1` (stereo not drawn)?
DTT redox prof: 0; KLK5 inh: 0; FXIa inh 1536: 10; Thrombin inh: 1; FXIIa inh 1536: 14

How did Cc1ccc2nc(NC(=O)C3CCN(S(=O)(=O)c4cccc5nsnc45)CC3)sc2c1 do in these assays?
DTT redox prof: 0; KLK5 inh: 32; S1P3 antag: -18; FXIa inh 1536: 16; Thrombin inh: 21; FXIIa inh 1536: 10

Results for O=C(O)CCCC(=O)N1CCN(C(c2ccccc2)c2ccccc2)CC1 ?
DTT redox prof: 0; KLK5 inh: 52*; S1P3 antag: -24; FXIa inh 1536: 7; Thrombin inh: 16; FXIIa inh 1536: 6

Results for O=S(=O)(NC1c2cccc3cccc(c23)C1N1CCNCC1)c1ccc(Cl)cc1 (stereo not drawn) ?
DTT redox prof: 1; KLK5 inh: -3; S1P3 antag: -6; FXIa inh 1536: 0; Thrombin inh: -12; FXIIa inh 1536: 20

What do the screens show for `Cc1cc(/C=N/n2cnnc2)c(C)n1-c1ccc(OCc2ccc(F)cc2)cc1`?
DTT redox prof: 3; KLK5 inh: 1; S1P3 antag: 77*; FXIa inh 1536: -9; Thrombin inh: 3; FXIIa inh 1536: 1

What do the screens show for `Cc1csc(NC(=O)Cc2c[nH]c3ccccc23)n1`?
DTT redox prof: 5; KLK5 inh: 12; FXIa inh 1536: -8; Thrombin inh: -4; FXIIa inh 1536: 40*

Results for Cc1ccc(S(=O)(=O)c2cc3ccccc3nc2N)cc1 ?
DTT redox prof: -2; KLK5 inh: 0; S1P3 antag: -11; FXIa inh 1536: -2; Thrombin inh: -2; FXIIa inh 1536: 6

How did Cc1ccc(C)n1-n1c(C)nc2sc(-c3ccccc3)cc2c1=O do in these assays?
DTT redox prof: -4; KLK5 inh: 19; S1P3 antag: 55*; FXIa inh 1536: 11; Thrombin inh: 3; FXIIa inh 1536: 23

How did CCOCCn1c(-c2ccc(OC)cc2)nc2ccccc21 do in these assays?
DTT redox prof: -1; KLK5 inh: 42*; S1P3 antag: -3; FXIa inh 1536: 18; Thrombin inh: 19; FXIIa inh 1536: 54*

How did O=C(Nc1ccccc1)c1c2c(nc3ccccc13)CCCC2 do in these assays?
KLK5 inh: -6; S1P3 antag: -1; FXIa inh 1536: -4; Thrombin inh: -7; FXIIa inh 1536: -3

Results for Cc1cc(C)n(-c2nnc(C)n2/N=C/c2ccco2)n1 ?
DTT redox prof: 0; KLK5 inh: -4; FXIa inh 1536: 9; Thrombin inh: 1; FXIIa inh 1536: 16

How did O=C1CCC(=O)N1c1nc2n(n1)C(c1ccccc1)C=C(c1ccc(Br)cc1)N2 (stereo not drawn) do in these assays?
DTT redox prof: -2; KLK5 inh: -16; FXIa inh 1536: -6; Thrombin inh: 11; FXIIa inh 1536: 15

Results for CCO[C@H]1OC(C(N)=O)=C[C@@H](C2CCCCC2)[C@@H]1CCCO ?
DTT redox prof: 0; KLK5 inh: -5; S1P3 antag: -1; FXIa inh 1536: -3; Thrombin inh: -6; FXIIa inh 1536: 1

Results for CCOC(=O)C1=C(C)N=C2SCCC(=O)N2C1c1sccc1C (stereo not drawn) ?
DTT redox prof: -1; KLK5 inh: 3; S1P3 antag: -31; FXIa inh 1536: -8; Thrombin inh: 8; FXIIa inh 1536: 23

What do the screens show for `CCCOc1ccc(/C=N/NC(=O)C(=O)Nc2ccccn2)cc1`?
DTT redox prof: 0; KLK5 inh: -17; S1P3 antag: -17; FXIa inh 1536: 1; Thrombin inh: -9; FXIIa inh 1536: 10

What do the screens show for `COc1ccc(CC(=O)N2CCC(Nc3nc4ccccc4n3Cc3ccc(F)cc3)CC2)cc1`?
DTT redox prof: 1; KLK5 inh: 60*; FXIa inh 1536: 7; Thrombin inh: 19; FXIIa inh 1536: 24

Screening results deposited in PubChem BioAssay by several laboratories.
